Activity calls are given as the source filed them. The rule behind the calls is not given here.

The test system of one test is Heart. Kind of test: Coronaroconstriction in Wistar rat heart Langendorff preparations at 1 uM. Format: functional, tissue-based.
Another test concerns Aorta. Kind of test: Vasodilation activity assessed as inhibition of KCl-induced contraction in Wistar rat aorta at 50 uM. Format: functional. The essentials: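 Rat aortic rings were contracted with 90 mM KCl with and without a maximal concentration of compound. Inhibition was calculated as 100 × (C − AC)/C, where C and AC are the contractile effects in milligrams with KCl alone and with compound.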

The subject of test [1] is Rattus norvegicus. Kind of test: Toxicity in Wistar rat assessed as death at 20 mg/kg, ip after 1 hr. The format is functional, organism-based. Set-up: dose 20 mg/kg.
Test [2] in a line: Vasoconstriction effect in Wistar rat caudal artery. The format is functional, tissue-based. The essentials:
(§1)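 Endothelium-denuded rat caudal artery rings; denudation was confirmed by absence of carbamylcholine-induced relaxation. Cumulative concentration–response curves were run over 0.1–50 µM. Contractions were expressed as a percentage of the 90 mM KCl-induced contraction. Values are mean of at least 4 rings.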

Test [3] in a line: Vasoconstriction effect in Wistar rat caudal artery relative to KCl. The format is functional, tissue-based. The essentials: as §1
In test [4] the test system is Liver. Kind of test: Stimulation of mitochondrial permeability transition measured by Ca2+ retention capacity of Wistar Albino rat liver mitochondria at 50 uM. The format is functional. The essentials:
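Liver mitochondria from Albino Wistar rats, isolated by differential centrifugation and suspended in Tris/HCl pH 7.4 with 0.25 M sucrose and 0.1 mM EGTA. Only preparations with RCR ≥ 3.0 (Clark electrode, succinate, 25 °C) were used. MPT was induced by Ca2+ at 25 °C in medium of 200 mM sucrose, 10 mM Tris–MOPS, 10 µM EGTA–Tris, 1 mM Pi, 0.5 µg/mL oligomycin, 5 mM succinate, 2 µM rotenone, pH 7.4.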

Test [5] concerns Rattus norvegicus. Kind of test: Toxicity in Wistar rat assessed as death at 40 mg/kg, ip after 1 hr. The format is functional, organism-based. Set-up: dose 40 mg/kg. The essentials: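 Four male Wistar rats (150–250 g) per compound. Drug was dissolved in DMSO at 40 mg/kg and injected intraperitoneally. Animals were kept in a quiet room and watched every 15 min for early signs of toxicity. Four rats given solvent alone served as controls.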

In test [6] the test system is Liver. Kind of test: Stimulation of mitochondrial permeability transition measured by Ca2+ retention capacity of mouse liver mitochondria. Format: functional.

As to `OC(C1=CC2CCC1/C2=C(\c1ccccc1)c1ccccn1)(c1ccccc1)c1ccccn1` (mixture of isomers), the outcome in the test with Heart was inactive. In the test with Aorta, the inhibition at 50 µM was determined as 60%. The Activity entry with Rattus norvegicus [1] was “Not toxic”.
Take `O=C1NC(=O)[C@H]2C3C=CC(C3)[C@@H]12`: in the test with Heart, the outcome was inactive.
`O=C1NC(=O)[C@H]2C3C=C(C(O)(c4ccccc4)c4ccccn4)C(C3)[C@@H]12` (stereo not given in full): in the test on Heart, the outcome was inactive.
With `O=C1NC(=O)C2C3C=CC(C3=C(c3ccccc3)c3ccccn3)C12` (stereo not given), a half-maximal effect in test [2] (EC50) was put at 7.8 µM. Also, in the test with Heart, the result was inactive. Moreover, the Activity in test [3] is 193%; in the test with Rattus norvegicus [1], “Not toxic”. Also, the outcome with Liver [4] was Active.
In the case of `O=C1NC(=O)[C@H]2C3CC(C=C3C(O)(c3ccccc3)c3ccccn3)[C@@H]12` (stereo not given in full), in the test with Heart, the result was inactive.
Still for that read-out and setting: then `O=C1CCC(=O)N1`, with “inactive”; and `CC(O)(c1ccccc1)c1ccccn1` (stereo not given), with “inactive”.
As to `OC(C1=CC2CCC1C2)(c1ccccc1)c1ccccn1` (mixture of isomers), in the test on Heart, the result was inactive. Further, in the test on Aorta, the inhibition at 50 µM is 69%. The Activity result in the test on Rattus norvegicus [1] is “Not toxic”.
Turning to `O=C1NC(=O)[C@H]2C3C(C(O)(c4ccccc4)c4ccccn4)=CC(C3=C(c3ccccc3)c3ccccc3)[C@@H]12` (stereo not given in full), in test [2], the response was half-maximal at 4.2 µM (EC50). For the same compound, the Activity entry is “Toxic” in the test on Rattus norvegicus [5] and 185% in test [3]. Further, in the test on Heart, the outcome was Active. For the same compound, in the test on Aorta, the inhibition at 50 µM came to 42%.
Take `O=C1NC(=O)C2C3OC(C=C3C(O)(c3ccccc3)c3ccccn3)C12` (stereo not given): in the test with Heart, the result was inactive.
Take `C=C(c1ccccc1)c1ccccn1`: in test [2], the response was half-maximal at 11 µM (EC50). Moreover, the outcome in the test with Liver [6] and in the test on Heart was inactive. The Activity in test [3] was 185%; in the test on Rattus norvegicus [1] it was “Not toxic”. In the test with Liver [4], the outcome was Active.
With `O=C1NC(=O)[C@H]2C3C=C(C(O)(c4ccccc4)c4ccccn4)C(C3=C(c3ccccc3)c3ccccc3)[C@@H]12` (stereo not given in full), the outcome in the test with Heart was inactive. The inhibition at 50 µM in the test with Aorta turned out to be 31%.
On to `O=C1NC(=O)C2C3C(C(O)(c4ccccc4)c4ccccn4)=CC(/C3=C(/c3ccccc3)c3ccccn3)C12` (stereo not given), for which, in test [2], the EC50 was found to be 1 µM. For the same compound, in the test on Heart, the result was Active. Moreover, the values for the Activity (in test [3]; in the test on Rattus norvegicus [1]) were 209% and “Toxic”, respectively. In the test on Aorta, the inhibition at 50 µM came out at 64%.

As a reminder, the inhibition is the percentage by which the read-out fell short of the control. A word on the EC50: it is the midpoint of the concentration-response curve.

The values are drawn from ChEMBL document CHEMBL1143018, “Synthesis and activity studies of analogues of the rat selective toxicant norbormide” (Bioorg Med Chem, 2007).
